These results are taken from ChEMBL document CHEMBL3751768, “Synthesis and anti-tuberculosis activity of glycitylamines” (2016).

Molecules are shown by their SMILES.

This test concerns Mycobacterium tuberculosis. In words: Antitubercular activity against […] after 7 days by alamar blue assay. Type of test: functional. The settings on record: 168 h. A digest of the protocol: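 M. bovis BCG stock, thawed with sonication/ice cycles, diluted to 8 × 10⁴ bacteria per mL in Tween albumin broth (Dubos/OADC). Compounds prepared in PBS (up to 5% DMSO) at double strength, filter-sterilised, serially diluted; tested in triplicate from […] start.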
(In general: The colour change of resazurin is a common sign of viable cells or microbes.)

By MIC is commonly meant the lowest concentration that inhibits growth of the organism. In the case of `OC[C@H]1NC[C@H](O)[C@H]1O`, the MIC was > 3500 µM.

Consider `OC[C@@H]1NC[C@@H](O)[C@@H]1O`, for which the minimal inhibitory concentration (MIC) was > 3500 µM. To `NC1CCCCCCCCCCC1` belongs 680 µM. To `O=C1OC[C@H]2[C@@H](O)[C@@H](O)CN12` belongs > 3500 µM. `OC[C@@H](O)[C@H](O)[C@H](O)CNC1CCCCCCCCCCC1`: the MIC is 160 µM.

On to `C=C[C@@H](O)[C@H](O)CNCc1ccccc1`, for which the minimal inhibitory concentration (MIC) is > 500 µg/mL. Under `OC[C@@H]1NC[C@H](O)[C@@H]1O` stands > 3500 µM; under `C[C@H](O)[C@@H](O)[C@@H](O)[C@H](O)CNC1CCCCCCC1`, > 500 µg/mL; under `C=C[C@@H](O)[C@@H](O)CNCCCCCCCC`, 940 µM.

Turning to `C=C[C@@H](O)[C@@H](O)CNCc1ccccc1`, the MIC was > 500 µg/mL.

In the case of `C=C[C@H](O)[C@@H](O)CNCc1ccccc1`, the MIC is > 500 µg/mL. Take `C=C[C@@H](O)[C@@H](O)CN`: the minimal inhibitory concentration (MIC) was > 3500 µM. To `C=C[C@@H](O)[C@H](O)CNC(c1ccccc1)c1ccccc1` belongs 1600 µM; to `C=C[C@@H](O)[C@@H](O)CNC(c1ccccc1)c1ccccc1`, 1600 µM; to `C[C@H](O)[C@@H](O)[C@@H](O)[C@H](O)CNC1CCCCCCCCCCC1`, 680 µM. Under `O=C1OC[C@H]2[C@@H](O)CCN12` stands > 3500 µM.

`O=C1OC[C@H]2[C@@H](O)[C@H](O)CN12`: the minimal inhibitory concentration (MIC) is > 3500 µM. Under `C=C[C@@H](O)[C@H](O)CN(C)CCCCCCCCCCCCCCCC` stands 22 µM; under `C=C[C@@H](O)[C@H](O)CNCCCCCCCC`, 680 µM.

Turning to `OC[C@@H]1NCC[C@@H]1O`, the minimal inhibitory concentration (MIC) was > 3500 µM.

As to `C=C[C@H](O)[C@@H](O)CNCCCCCCCC`, the MIC worked out at 940 µM. `C=C[C@H](O)[C@@H](O)CNC(c1ccccc1)c1ccccc1` showed a minimum inhibitory concentration (MIC) of 440 µM. This MIC lies about 2.1-fold lower than the previous one. To `C=C[C@H](OC)[C@H](CNC(c1ccccc1)c1ccccc1)OC` belongs 800 µM. To `C=C[C@@H](O)[C@H](O)CNCCCCCCCCCCCCCCCC` belongs 21 µM; to `C=C[C@@H](O)[C@H](O)CNC[C@@H](O)[C@H](O)C=C`, 2000 µM. To `C[C@H](O)[C@H](O)[C@@H](O)[C@@H](O)CNC1CCCCCCC1` belongs > 500 µg/mL. Turning to `C=C[C@@H](O)[C@H](O)CN(CCCC)CCCC`, the MIC was > 500 µg/mL.

For `OC[C@@H](O)[C@H](O)[C@H](O)CNC1CCCCC1`, the minimum inhibitory concentration (MIC) was > 500 µg/mL. Under `C=C[C@@H](O)[C@H](O)CNC12CC3CC(CC(C3)C1)C2` stands > 500 µg/mL; under `C=C[C@@H](O)CCN`, > 3500 µM. Consider `C[C@H](O)[C@@H](O)[C@@H](O)[C@H](O)CNC1CCCCC1`, for which the MIC is > 500 µg/mL. To `O=C1OC[C@@H]2[C@H](O)[C@@H](O)CN12` belongs > 3500 µM; to `OC[C@@H](O)[C@H](O)[C@H](O)CNC12CC3CC(CC(C3)C1)C2`, > 500 µg/mL; to `C=C[C@@H](O)[C@H](O)CNC1CCCCCCCCCCC1`, 200 µM. Under `OC[C@@H](O)[C@H](O)[C@H](O)CNC1CCCCCCC1` stands > 500 µg/mL; under `C=C[C@H](O)[C@@H](O)CN`, > 3500 µM; under `C=C[C@@H](O)[C@H](O)CN`, > 3500 µM. `C=C[C@@H](O)[C@H](O)CNCCCCCCCCCCCCCC` displayed an MIC of 45 µM.

The molecule `NC(c1ccccc1)c1ccccc1` [AMINODIPHENYLMETHANE] had a minimum inhibitory concentration (MIC) of 1360 µM. To `CC[C@@H](CO)NCCN[C@@H](CC)CO` [ETHAMBUTOL] belongs 39 µM; to `CCCCCCCCCCCCCCCCN` [HEXADECYLAMINE], 130 µM; to `CCCCCCCCCCCCCCN` [TETRADECYLAMINE], 140 µM.
